Broadly, the MFC is the lowest tested concentration that kills the fungus rather than only halting it. One may read the MIC as the lowest concentration that inhibits growth of the organism.

From ChEMBL document CHEMBL3045311, “Naturally occurring antifungal agents against Zygosaccharomyces bailii and their synergism” (2005) come the findings set out here.

Test [1] relates to Saccharomyces cerevisiae. The experiment in a line: Antifungal activity against Saccharomyces cerevisiae ATCC 7754 assessed as reduction in plasma membrane fluidity at 100 ug/mL.
Test [2] deals with Zygosaccharomyces bailii. The experiment in a line: Inhibition of cell growth in Zygosaccharomyces bailii at 50 ug/mL. The test is classed as functional, organism-based. An outline of the steps: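 Exponentially growing Z. bailii ATCC 60483 in YPD broth at 30 °C with drug at 0, 50 or 100 µg/mL. Viable counts taken over time by serial dilution in sterile saline and plating on YPD agar, 48 h at 30 °C, then CFU counted.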

In test [3] the test system is Zygosaccharomyces bailii. In words: Antifungal activity against Zygosaccharomyces bailii assessed as growth inhibition measured after 48 hr by macrodilution assay. The test is classed as functional.
Test [4] relates to Zygosaccharomyces bailii. The experiment in a line: Antifungal activity against Zygosaccharomyces bailii assessed as growth inhibition measured at pH 9 after 48 hr by macrodilution assay. The test is classed as functional. The method in brief: (§1)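 Broth macrodilution in YPD adjusted to the stated pH, Z. bailii ATCC 60483. Serial 2-fold dilutions in DMF (1% final) added to broth; inoculum 10^5 CFU/mL from a 5 h 30 °C preculture. Static incubation, 30 °C, 48 h. MIC is the lowest concentration with no visible growth; MFC is the lowest with no regrowth after 48 h subculture in drug-free YPD.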

Test [5] relates to Zygosaccharomyces bailii. The experiment in a line: Antifungal activity against Zygosaccharomyces bailii assessed as growth inhibition measured at pH 7 after 48 hr by macrodilution assay. The test is classed as functional. The method in brief: as §1
In test [6] the test system is Zygosaccharomyces bailii. In words: Antifungal activity against Zygosaccharomyces bailii assessed as growth inhibition measured at pH 5 after 48 hr by macrodilution assay. It is filed as functional. An outline of the steps:
as §1

The test system of test [7] is Zygosaccharomyces bailii. The experiment in a line: Antifungal activity against Zygosaccharomyces bailii assessed as growth inhibition measured at pH 3 after 48 hr by macrodilution assay. It is filed as functional. An outline of the steps: as §1
Test [8] deals with Zygosaccharomyces bailii. The experiment in a line: Antifungal activity against Zygosaccharomyces bailii assessed as growth inhibition at MFC measured after 24 hr by macrodilution assay in presence of cycloheximide protein synthesis inhibitor. The test is classed as functional, organism-based. The method in brief: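 Z. bailii ATCC 60483 exponential cells grown in YPD broth at 30 °C with 50 µg/mL cycloheximide. After 24 h, agent added at its MFC. Viable counts by serial dilution in sterile saline, plating on YPD agar, 48 h at 30 °C, then colony counting.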

Test [9] deals with Saccharomyces cerevisiae. The experiment in a line: Antifungal activity against Saccharomyces cerevisiae ATCC 7754 assessed as reduction in plasma membrane fluidity at 25 ug/mL.
Test [10] relates to Zygosaccharomyces bailii. The experiment in a line: Antifungal activity against Zygosaccharomyces bailii assessed as reduction in cell viability at 100 ug/mL treated at 24, 48 and 72 hr measured after 1 hr of each addition.

Converted amounts (≈) assume the structure as drawn. The source made the active and inactive calls. No cut-off for these calls is given here.

Consider `CCCCCCCCO`, for which, in test [1], the result was inactive.
Still for that read-out and setting: to `CCCCCCCCOC(=O)c1cc(O)c(O)c(O)c1` belongs “Active”.
`C[C@@H]1C[C@@H]([C@H](O)CC2CC(=O)NC(=O)C2)C(=O)[C@@H](C)C1`: the inhibition entry in test [2] is “Active”.
For `CCC/C=C/C(=O)O` [(2E)-HEXENOIC ACID], the MFC in test [3] was 1600 µg/mL (≈ 14 mM); in test [3] (read-out: MFC), 800 µg/mL (≈ 7.01 mM).
The matching figures for `CCC/C=C\C(=O)O` [(2Z)-HEXENOIC ACID]: 1600 µg/mL (≈ 14 mM) and 800 µg/mL (≈ 7.01 mM).
On to `C/C=C/c1ccc(OC)cc1` [ANETHOLE], for which the MFC was 1600 µg/mL (≈ 10.8 mM) in test [4]; 1600 µg/mL (≈ 10.8 mM) in test [5]; 1600 µg/mL (≈ 10.8 mM) in test [6]; 1600 µg/mL (≈ 10.8 mM) in [7]; 400 µg/mL (≈ 2.7 mM) in test [3]; 200 µg/mL (≈ 1.35 mM) in test [3] (read-out: MFC). The MIC in test [4] amounted to 1600 µg/mL (≈ 10.8 mM); in test [5], 800 µg/mL (≈ 5.4 mM); in test [6], 400 µg/mL (≈ 2.7 mM); in test [7] it was 100 µg/mL (≈ 0.675 mM).
With `CCCCCC(=O)O` [HEXANOATE], the results for the MFC in [3] and in test [3] (read-out: MFC) were 3200 µg/mL (≈ 27.5 mM) and 800 µg/mL (≈ 6.89 mM), respectively.
Consider `C/C=C/C=C/C(=O)OC` [METHYL SORBATE], for which the MFC in [3] and in test [3] (read-out: MFC) was above 3200 µg/mL in each case.
As to `Clc1ccc(COC(Cn2ccnc2)c2ccc(Cl)cc2Cl)c(Cl)c1` (stereo not given) [MICONAZOLE], the minimum fungicidal concentration (MFC) in [3] and in test [3] (read-out: MFC) was 12.5 µg/mL (≈ 0.03 mM) in each case.
On to `CC1(C)CCC[C@]2(C)[C@@H](C=O)C(C=O)=CC[C@@H]12` [POLYGODIAL], for which the “growth inhibition (GI)” value in test [8] was “Active”. Further, the MFC in test [3] and in test [3] (read-out: MFC) was 50 µg/mL (≈ 0.213 mM) throughout. Moreover, the outcome in test [9] was Active. In addition, the inhibition entry in test [10] is “Active”.
For the molecule `C/C=C/C=C/C(=O)O` [SORBIC ACID], the figures for the MFC in [3] and in [3] (read-out: MFC) were 1600 µg/mL (≈ 14.3 mM) and 800 µg/mL (≈ 7.13 mM), respectively.
